Common to all, as to type: functional
Test [1] relates to Mus musculus. Put plainly: Compound was evaluated for inhibition of spontaneous activity at 5-15 min in mouse when administered intravenously. Particulars: iv. The method, boiled down: (§1)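 Mice given the analog by intravenous injection, then run through a tetrad. Spontaneous activity is scored at 5–15 min, tail-flick at 20 min, rectal temperature at 60 min and ring immobility at 90 min after injection. ED50 comes from log dose–response linear regression over n = 4–7 active doses, with standard error estimated by ALLFIT.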

The subject of test [2] is Mus musculus. Put plainly: Compound was evaluated for reduction of rectal temperature at 60 min in mouse when administered intravenously. Particulars: iv, 1 h. A digest of the protocol:
as §1

For test [3], the system named is Mus musculus. Put plainly: Compound was evaluated for production of ring immobility at 90 min in mouse when administered intravenously. Particulars: iv, 1.5 h. A digest of the protocol:
as §1

In test [4] the test system is Mus musculus. Put plainly: Compound was evaluated for inhibition of tail-flick response at 20 min in mouse when administered intravenously. Particulars: iv. The method, boiled down: as §1

Molecules are shown by their SMILES.

`CCCCCCC(C)(C)c1cc(O)c2c(c1)OC(C)(C)[C@H]1CC[C@H](CO)C[C@H]21`: the ED50 in the test on Mus musculus [1] stood at 0.77 mg/kg; in the test with Mus musculus [2], 6.9 mg/kg; in the test on Mus musculus [3] it was 2.5 mg/kg; with Mus musculus [4], 0.58 mg/kg.
Consider `CCCCCCC(C)(C)c1cc(O)c2c(c1)OC(C)(C)[C@@H]1CC[C@@H](CO)C[C@@H]21`, for which the ED50 in the test on Mus musculus [1] turned out to be 0.0054 mg/kg; in the test with Mus musculus [2], 0.037 mg/kg; with Mus musculus [3], 0.027 mg/kg; in the test with Mus musculus [4], 0.0018 mg/kg.
Take `CCCCCc1cc(O)c2c(c1)OC(C)(C)C1CCC(C)=C[C@@H]21` (single isomer, unassigned) [DRONABINOL]: the ED50 is 1.01 mg/kg with Mus musculus [1], 1.42 mg/kg with Mus musculus [2], 1.51 mg/kg with Mus musculus [3] and 1.42 mg/kg in the test with Mus musculus [4].

The values above are taken from ChEMBL document CHEMBL1127613, “Synthesis and pharmacological properties of 11-hydroxy-3-(1',1'-dimethylheptyl)hexahydrocannabinol: a high-affinity cannabinoid agonist” (1994).
